Among the data in ChEMBL document CHEMBL3045293, “Effect of the herbicides terbuthylazine and glyphosate on photosystem II photochemistry of young olive (Olea europaea) plants” (J Agric Food Chem, 2011) are Activity and Ratio values, retold here.

Holding throughout (assay type): organism-based
The test system of data set [1] is Olea europaea. As to the kind of experiment: Toxicity in young Olea europaea (olive) plants assessed as induction of chronic photoinhibition of photosystem II at 3 kg/ha measured 60 days post dose in presence of oil Olea europaea (olive)-mill waste. The settings on record: in vivo, 1440 h.
Data set [2] deals with Olea europaea. Briefly: Toxicity in young Olea europaea (olive) plants assessed as reduction in stomatal conductance at 3 kg/ha measured 60 days post dose. The settings on record: in vivo, 1440 h. In outline:
(§1)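 Gas exchange (net photosynthetic rate, stomatal conductance, intercellular CO2) measured on young olive plants in triplicate pots. Herbicide was applied to the soil surface 24 h after OW addition, and pots without herbicide or OW served as controls. Readings were taken 24 h, 15 days and 60 days after treatment. Values are mean ± SE, n = 9, compared by Tukey test (P < 0.05).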

The subject of data set [3] is Olea europaea. Briefly: Toxicity in young Olea europaea (olive) plants assessed as reduction in non-photochemical quenching photosystem II at 3 kg/ha measured 15 days post dose. The settings on record: in vivo, 360 h. In short, it runs like this: (§2)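 Leaves of potted young olive plants; herbicide applied to the soil surface 24 h after olive-mill waste (OW) amendment; triplicate pots; untreated pots without herbicide or OW as controls. Modulated chlorophyll fluorescence (portable fluorimeter) read at 24 h, 15 days and 60 days. Light- and dark-adapted parameters taken at dawn (1–7 μmol m2 s1) and midday (1700 μmol m2 s1), after 30 min dark adaptation in leaf-clips.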

Data set [4] has as its system Olea europaea. As to the kind of experiment: Toxicity in young Olea europaea (olive) plants assessed as reduction in photosynthetic rate at 3 kg/ha measured 15 days post dose in presence of oil Olea europaea (olive)-mill waste. The settings on record: in vivo, 360 h. In short, it runs like this:
as §1

In data set [5] the test system is Olea europaea. As to the kind of experiment: Toxicity in young Olea europaea (olive) plants assessed as effect on maximum quantum efficiency of photosystem II at 3 kg/ha measured at midday 24 hr post dose. As to conditions: in vivo. In short, it runs like this:
as §2

In data set [6] the test system is Olea europaea. Briefly: Toxicity in young Olea europaea (olive) plants assessed as reduction in stomatal conductance at 3 kg/ha measured 15 days post dose. As to conditions: in vivo, 360 h. In outline:
as §1

Data set [7] concerns Olea europaea. As to the kind of experiment: Toxicity in young Olea europaea (olive) plants assessed as reduction in intracellular CO2 level at 3 kg/ha measured 60 days post dose in presence of oil Olea europaea (olive)-mill waste. As to conditions: in vivo, 1440 h. In short, it runs like this: as §1
Data set [8] relates to Olea europaea. Briefly: Toxicity in young Olea europaea (olive) plants assessed as effect on maximum quantum efficiency of photosystem II at 3 kg/ha measured 15 days post dose. As to conditions: in vivo, 360 h. In short, it runs like this: as §2
The subject of data set [9] is Olea europaea. Briefly: Toxicity in young Olea europaea (olive) plants assessed as induction of chronic photoinhibition of photosystem II at 3 kg/ha measured 60 days post dose. The settings on record: in vivo, 1440 h.
In data set [10] the test system is Olea europaea. As to the kind of experiment: Toxicity in young Olea europaea (olive) plants assessed as reduction in intracellular CO2 level at 3 kg/ha measured 15 days post dose in presence of oil Olea europaea (olive)-mill waste. As to conditions: in vivo, 360 h. In outline: as §1
Data set [11] has as its system Olea europaea. As to the kind of experiment: Toxicity in young Olea europaea (olive) plants assessed as reduction in photosynthetic rate at 3 kg/ha measured 15 days post dose. As to conditions: in vivo, 360 h. In outline: as §1
The subject of data set [12] is Olea europaea. As to the kind of experiment: Toxicity in young Olea europaea (olive) plants assessed as reduction in intracellular CO2 level at 3 kg/ha measured 60 days post dose. The settings on record: in vivo, 1440 h. In short, it runs like this: as §1
Data set [13] has as its system Olea europaea. As to the kind of experiment: Toxicity in young Olea europaea (olive) plants assessed as reduction in photosynthetic rate at 3 kg/ha measured 60 days post dose in presence of oil Olea europaea (olive)-mill waste. As to conditions: in vivo, 1440 h. In short, it runs like this: as §1
Data set [14] concerns Olea europaea. As to the kind of experiment: Toxicity in young Olea europaea (olive) plants assessed as reduction in intracellular CO2 level at 3 kg/ha measured 15 days post dose. As to conditions: in vivo, 360 h. In short, it runs like this:
as §1

Data set [15] concerns Olea europaea. Briefly: Toxicity in young Olea europaea (olive) plants assessed as reduction in quantum efficiency of photosystem II at 3 kg/ha measured 15 days post dose. The settings on record: in vivo, 360 h. In outline:
as §2

The test system of data set [16] is Olea europaea. As to the kind of experiment: Toxicity in young Olea europaea (olive) plants assessed as reduction in photosynthetic rate at 3 kg/ha measured 60 days post dose. The settings on record: in vivo, 1440 h. In short, it runs like this: as §1
In data set [17] the test system is Olea europaea. Briefly: Toxicity in young Olea europaea (olive) plants assessed as reduction in quantum efficiency of photosystem II at 3 kg/ha measured 60 days post dose. The settings on record: in vivo, 1440 h. In outline:
as §2

Data set [18] deals with Olea europaea. As to the kind of experiment: Toxicity in young Olea europaea (olive) plants assessed as stomatal conductance at 3 kg/ha measured 60 days post dose in presence of oil Olea europaea (olive)-mill waste. As to conditions: in vivo, 1440 h. In short, it runs like this: as §1
In data set [19] the test system is Olea europaea. As to the kind of experiment: Toxicity in young Olea europaea (olive) plants assessed as reduction in maximum quantum efficiency of photo system measured by Fv/Fm ratio 2 at 3 kg/ha measured 60 days post dose (reference value: 0.8). As to conditions: in vivo, 1440 h. In short, it runs like this: as §2
The test system of data set [20] is Olea europaea. Briefly: Toxicity in young Olea europaea (olive) plants assessed as stomatal conductance at 3 kg/ha measured 15 days post dose in presence of oil Olea europaea (olive)-mill waste. The settings on record: in vivo, 360 h. In short, it runs like this:
as §1

Data set [21] concerns Olea europaea. As to the kind of experiment: Toxicity in young Olea europaea (olive) plants assessed as reduction in non-photochemical quenching photosystem II at 3 kg/ha measured 60 days post dose. The settings on record: in vivo, 1440 h. In outline:
as §2

As to `O=C(O)CNCP(=O)(O)O` [GLYPHOSATE], the Activity entry is “Non-toxic” in the data set on Olea europaea [1]; “Non-toxic” in the data set on Olea europaea [2]; “Non-toxic” in the data set with Olea europaea [3]; “Toxic” in the data set on Olea europaea [4]; “Toxic” in the data set with Olea europaea [5]; “Non-toxic” in the data set on Olea europaea [6]. Further, the Activity entry in the data set with Olea europaea [7] was “Non-toxic”; in the data set on Olea europaea [8], “Toxic”; with Olea europaea [9] it was “Non-toxic”; with Olea europaea [10] it was “Toxic”; in the data set with Olea europaea [11] it was “Non-toxic”; in the data set on Olea europaea [12], “Non-toxic”. Besides, the Activity result in the data set with Olea europaea [13], in the data set on Olea europaea [14], with Olea europaea [15] and in the data set on Olea europaea [16] was “Non-toxic” in each case.
Take `CCNc1nc(Cl)nc(NC(C)(C)C)n1` [Terbuthylazine]: the Activity entry with Olea europaea [1] is listed as “Non-toxic”; with Olea europaea [2], “Non-toxic”; in the data set on Olea europaea [3] it was “Non-toxic”; in the data set on Olea europaea [4] it was “Non-toxic”; with Olea europaea [5], “Toxic”; in the data set with Olea europaea [6], “Toxic”. For the same molecule, the Activity entry was “Non-toxic” in the data set on Olea europaea [7]; “Toxic” with Olea europaea [17]; “Toxic” in the data set on Olea europaea [8]; “Non-toxic” with Olea europaea [18]; “Toxic” with Olea europaea [9]; “Non-toxic” with Olea europaea [10]. Moreover, the Activity result in the data set with Olea europaea [11] is recorded as “Toxic”; with Olea europaea [12] it was “Non-toxic”; in the data set on Olea europaea [13] it was “Non-toxic”; in the data set with Olea europaea [20] it was “Non-toxic”; in the data set with Olea europaea [14], “Toxic”; with Olea europaea [15] it was “Non-toxic”. The Activity entry in the data set on Olea europaea [21] and in the data set with Olea europaea [16] was “Toxic” each time. Moreover, in the data set with Olea europaea [19], the Ratio stood at 0.6.
